Test results from ChEMBL document CHEMBL1144550, “Molecular probes of DNA bulges: functional assay and spectroscopic analysis” (Bioorg Med Chem, 2007).
Activity calls are given as the source filed them. No cut-off for these calls is given here.

Key:
[1] = Effect on DNA binding assessed as binding to HT3AGTT synthetic oligo sequence code by measuring fluorescence stimulation due to AT base pairs next to bulge in bulge binding assay; parameters: species or system Homo sapiens
In short: (§1)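 Dissociation constants for a panel of 17 synthetic bulged oligos, taken from changes in drug fluorescence in emission spectra (excitation 360 nm, emission 480 nm) at 5 °C. Binding appears either as quenching or as stimulation of drug fluorescence. Values are given with standard deviations.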

[2] = Effect on DNA binding assessed as binding to HT4AGTT synthetic oligo sequence code by measuring fluorescence stimulation due to AT base pairs next to bulge in bulge binding assay; parameters: species or system Homo sapiens; in short: as §1
[3] = Effect on DNA binding assessed as binding to HT3AGT synthetic oligo sequence code by measuring fluorescence stimulation due to AT base pairs next to bulge in bulge binding assay; parameters: species or system Homo sapiens; in short: as §1
[4] = Effect on DNA binding assessed as binding to HT3AGCTT synthetic oligo sequence code by measuring fluorescence stimulation due to AT base pairs next to bulge in bulge binding assay; parameters: species or system Homo sapiens; in short: as §1
[5] = Effect on DNA binding assessed as binding to HT3AGTA synthetic oligo sequence code by measuring fluorescence stimulation due to AT base pairs next to bulge in bulge binding assay; parameters: species or system Homo sapiens; in short: as §1
[6] = Effect on DNA binding assessed as binding to HT3TGTA synthetic oligo sequence code by measuring fluorescence stimulation due to AT base pairs next to bulge in bulge binding assay; parameters: species or system Homo sapiens; in short: as §1
[7] = Effect on DNA binding assessed as binding to HT3GGTT synthetic oligo sequence code by measuring fluorescence quenching due to GC base pairs next to bulge in bulge binding assay; parameters: species or system Homo sapiens; in short: as §1
[8] = Effect on DNA binding assessed as binding to HT3GGTC synthetic oligo sequence code by measuring fluorescence quenching due to GC base pairs next to bulge in bulge binding assay; parameters: species or system Homo sapiens; in short: as §1
[9] = Effect on DNA binding assessed as binding to HT3CGTC synthetic oligo sequence code by measuring fluorescence quenching due to GC base pairs next to bulge in bulge binding assay; parameters: species or system Homo sapiens; in short: as §1
[10] = Effect on DNA binding assessed as binding to HT3AT synthetic oligo sequence code by measuring fluorescence stimulation due to AT base pairs next to bulge in bulge binding assay; parameters: species or system Homo sapiens; in short: as §1
[11] = Effect on DNA binding assessed as binding to HT3CGTA synthetic oligo sequence code by measuring fluorescence stimulation due to AT base pairs next to bulge in bulge binding assay; parameters: species or system Homo sapiens; in short: as §1
[12] = Effect on DNA binding assessed as binding to HT3GATC synthetic oligo sequence code by measuring fluorescence quenching due to GC base pairs next to bulge in bulge binding assay; parameters: species or system Homo sapiens; in short: as §1
[13] = Effect on DNA binding assessed as binding to HT3GTTG synthetic oligo sequence code by measuring fluorescence quenching due to GC base pairs next to bulge in bulge binding assay; parameters: species or system Homo sapiens; in short: as §1
Homo sapiens [14] = species on record: Homo sapiens; assay: Effect on slipped DNA synthesis assessed as enhanced synthesis at 40 uM relative to control
[15] = Effect on DNA binding assessed as binding to HT3GGTA synthetic oligo sequence code by measuring fluorescence stimulation due to AT base pairs next to bulge in bulge binding assay; parameters: species or system Homo sapiens; in short: as §1
[16] = Effect on DNA binding assessed as binding to HT3AGTC synthetic oligo sequence code by measuring fluorescence stimulation due to AT base pairs next to bulge in bulge binding assay; parameters: species or system Homo sapiens; in short: as §1
Homo sapiens [17] = species on record: Homo sapiens; assay: Effect on DNA binding assessed as binding to DA12:DAc12 synthetic oligo sequence code by measuring fluorescence quenching due to GC base pairs next to bulge in bulge binding assay; in short: as §1
[18] = Effect on DNA binding assessed as binding to DA12:BA14 synthetic oligo sequence code by measuring fluorescence stimulation due to AT base pairs next to bulge in bulge binding assay; parameters: species or system Homo sapiens; in short: as §1
[19] = biological target: DNA polymerase I Klenow fragment (Escherichia coli) (UniProt P00582); assay: Induction of slipped DNA synthesis assessed as incorporation of [32P]TMP at 40 uM
[20] = Effect on DNA binding assessed as binding to HT3GGTA synthetic oligo sequence code by measuring fluorescence quenching due to GC base pairs next to bulge in bulge binding assay; parameters: species or system Homo sapiens; in short: as §1
[21] = Effect on DNA binding assessed as binding to HT3AGTC synthetic oligo sequence code by measuring fluorescence quenching due to GC base pairs next to bulge in bulge binding assay; parameters: species or system Homo sapiens; in short: as §1

Kd [1]	Kd [2]	Kd [3]	Kd [4]	Kd [5]	Kd [6]	Kd [7]	Kd [8]	Kd [9]	Kd [10]	Kd [11]	Kd [12]	Kd [13]	Activity (Homo sapiens [14])	Activity (Homo sapiens [17])	Kd [18]	Activity [19]	SMILES	further results
130 nM	240 nM	4100 nM	1700 nM	1400 nM	550 nM	110 nM	160 nM	170 nM	13000 nM	160 nM	150 nM	300 nM	15.7	inactive	800 nM	37000 cpm	CN[C@H]1[C@@H](O[C@@H]2c3cc4ccccc4cc3[C@@H]3[C@H]2CC[C@@]32C(=O)C=Cc3ccc(OC)cc32)O[C@H](C)[C@H](O)[C@@H]1O	Kd [15]: 1960 nM; Kd [16]: 260 nM
80 nM	110 nM	8400 nM	2100 nM	220 nM	1130 nM	140 nM	100 nM	150 nM	10000 nM	110 nM	240 nM	160 nM	31.8	inactive	600 nM	75000 cpm	CN[C@H]1[C@@H](O[C@H]2c3cc4ccccc4cc3[C@H]3[C@@H]2CC[C@]32C(=O)C=Cc3ccc(OC)cc32)O[C@H](C)[C@H](O)[C@@H]1O	Kd [20]: 290 nM; Kd [21]: 290 nM
